Results as given in ChEMBL document CHEMBL3774373, “Activity and Predicted Nephrotoxicity of Synthetic Antibiotics Based on Polymyxin B” (J Med Chem, 2016).
In brackets after ≈: the same amount, converted by molar mass. Bridge positions count the residues as written; N and C are the ends. Square brackets hold non-standard residues; d marks the D form. Peptide text beside a SMILES is read from it. * marks the point of attachment. Octanoyl = CCCCCCCC(=O)*; Dab = NCC[C@H](N)C(=O)O

Tests used:
Pseudomonas aeruginosa [1] = test: Antibacterial activity against clinical isolate polymyxin resistant Pseudomonas aeruginosa PA9704 after 18 hrs by 2 fold serial dilution method; type: functional; conditions: PA9704, 18 h
Procedure, shortened: (§1)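 Polymyxin-resistant clinical isolates were grown overnight at 37 °C in NB or MHB with shaking, diluted 50-fold in MHB and grown 1.5–3 h to mid-log phase. The inoculum was 5×10^5 CFU/mL. Compounds were 2-fold broth serial dilutions, final 32 to 0.015 μg/mL; the polymyxin controls ran 128–0.06 μg/mL. The MIC was the lowest concentration with no visible growth after 18 h at 37 °C.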

Klebsiella pneumoniae [2] = test: Antibacterial activity against Klebsiella pneumoniae ATCC 13883 after 18 hrs by 2 fold serial dilution method; type: functional; conditions: ATCC 13883, 18 h
Procedure, shortened: (§2)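 Overnight cultures in nutrient or Mueller Hinton broth at 37 °C with shaking, diluted 50-fold into fresh MHB and grown 1.5–3 h to mid-log. Inoculum 5×10^5 CFU/mL in 2-fold serial dilutions, final range 32 to 0.015 μg/mL. MIC read visually after 18 h at 37 °C as the lowest concentration with no visible growth.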

Klebsiella pneumoniae [3] = test: Antibacterial activity against Klebsiella pneumoniae ATCC BAA-2146 expressing NDM-1 after 18 hrs by 2 fold serial dilution method; type: functional; conditions: ATCC BAA-2146, 18 h
Procedure, shortened: (§3)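 Overnight cultures at 37 °C in nutrient or Mueller Hinton broth with shaking were diluted 50-fold in MHB and grown 1.5–3 h to mid-log phase. The inoculum was 5×10^5 CFU/mL in MHB. Compounds were 2-fold serially diluted, final 32 to 0.015 μg/mL. After 18 h at 37 °C, the MIC was read visually as the lowest concentration with no visible growth.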

Acinetobacter baumannii [4] = test: Antibacterial activity against Acinetobacter baumannii ATCC 19606 after 18 hrs by 2 fold serial dilution method; type: functional; conditions: ATCC 19606, 18 h; procedure, shortened: as §2
Klebsiella pneumoniae [5] = test: Antibacterial activity against clinical isolate carbapenem and polymyxin resistant Klebsiella pneumoniae Koprana 100650661:1 after 18 hrs by 2 fold serial dilution method; type: functional; conditions: Koprana 100650661:1, 18 h; procedure, shortened: as §1
Klebsiella pneumoniae [6] = test: Antibacterial activity against clinical isolate carbapenem and polymyxin resistant Klebsiella pneumoniae 138-16357-20362 after 18 hrs by 2 fold serial dilution method; type: functional; conditions: 138-16357-20362, 18 h; procedure, shortened: as §1
Staphylococcus aureus = test: microbe, parasite or virus in culture; conditions: ATCC 25923, 18 h
Escherichia coli = test: Antibacterial activity against Escherichia coli ATCC 25922 after 18 hrs by 2 fold serial dilution method; type: functional; conditions: ATCC 25922, 18 h; procedure, shortened: as §2
Acinetobacter baumannii [7] = test: Antibacterial activity against clinical isolate carbapenem and polymyxin resistant Acinetobacter baumannii Ptyela 100734512:2 after 18 hrs by 2 fold serial dilution method; type: functional; conditions: Ptyela 100734512:2, 18 h; procedure, shortened: as §1
Klebsiella pneumoniae [8] = test: Antibacterial activity against multidrug resistant Klebsiella pneumoniae ATCC 700603 after 18 hrs by 2 fold serial dilution method; type: functional; conditions: Klebsiella pneumoniae, 700603, 18 h; procedure, shortened: as §3
Pseudomonas aeruginosa [9] = test: Antibacterial activity against clinical isolate polymyxin resistant Pseudomonas aeruginosa FADDI-PA070 after 18 hrs by 2 fold serial dilution method; type: functional; conditions: FADDI-PA070, 18 h; procedure, shortened: as §1
Pseudomonas aeruginosa [10] = test: Antibacterial activity against Pseudomonas aeruginosa ATCC 27853 after 18 hrs by 2 fold serial dilution method; type: functional; conditions: ATCC 27853, 18 h; procedure, shortened: as §2
[11] = Cytotoxicity against human HepG2 cells after 24 hrs by resazurin assay; type: cell-based; conditions: HepG2 cells

For `CCCCCCCC(=O)N[C@@H](CCN)C(=O)N[C@H](C(=O)N[C@@H](CCN)C(=O)N[C@H]1CCNC(=O)[C@H]([C@@H](C)O)NC(=O)[C@H](CCN)NC(=O)[C@H](CCNC(=O)[C@@H](N)CCCNC(=N)N)NC(=O)[C@H](CC(C)C)NC(=O)[C@@H](Cc2ccccc2)NC(=O)[C@H](CCN)NC1=O)[C@@H](C)O`, the MIC (Pseudomonas aeruginosa [1]) was over 32 µg/mL, the MIC (Klebsiella pneumoniae [2]) was 4 µg/mL (≈ 2.97 µM) and the MIC (Klebsiella pneumoniae [3]) was 1 µg/mL (≈ 0.743 µM). For the same molecule, the MIC (Acinetobacter baumannii [4]) was 4 µg/mL (≈ 2.97 µM), the MIC (Klebsiella pneumoniae [5]) was over 32 µg/mL and the MIC (Klebsiella pneumoniae [6]) was over 32 µg/mL. The MIC (Staphylococcus aureus) was over 32 µg/mL, the MIC (Escherichia coli) was 0.5 µg/mL (≈ 0.372 µM) and the MIC (Acinetobacter baumannii [7]) was over 32 µg/mL. For the same molecule, the MIC (Klebsiella pneumoniae [8]) was 0.5 µg/mL (≈ 0.372 µM), the MIC (Pseudomonas aeruginosa [9]) was over 32 µg/mL and the MIC (Pseudomonas aeruginosa [10]) was 2 µg/mL (≈ 1.49 µM).
`CCCCCCCC(=O)N[C@@H](CCN)C(=O)N[C@H](C(=O)N[C@@H](CCN)C(=O)N[C@H]1CCNC(=O)[C@H]([C@@H](C)O)NC(=O)[C@H](CCN)NC(=O)[C@H](Cc2ccc(N)cc2)NC(=O)[C@H](CC(C)C)NC(=O)[C@@H](Cc2ccccc2)NC(=O)[C@H](CCN)NC1=O)[C@@H](C)O` gave an MIC (Pseudomonas aeruginosa [1]) of over 32 µg/mL, an MIC (Klebsiella pneumoniae [2]) of 8 µg/mL (≈ 6.39 µM) and an MIC (Klebsiella pneumoniae [3]) of 2 µg/mL (≈ 1.6 µM). The MIC (Acinetobacter baumannii [4]) was 4 µg/mL (≈ 3.2 µM), the MIC (Klebsiella pneumoniae [5]) was over 32 µg/mL and the MIC (Klebsiella pneumoniae [6]) was over 32 µg/mL. For the same molecule, the MIC (Staphylococcus aureus) was over 32 µg/mL, the MIC (Escherichia coli) was 0.5 µg/mL (≈ 0.4 µM) and the MIC (Acinetobacter baumannii [7]) was over 32 µg/mL. For the same molecule, the MIC (Klebsiella pneumoniae [8]) was 1 µg/mL (≈ 0.799 µM), the MIC (Pseudomonas aeruginosa [9]) was 32 µg/mL (≈ 25.6 µM) and the MIC (Pseudomonas aeruginosa [10]) was 8 µg/mL (≈ 6.39 µM).
Work on `CCCCCCCC(=O)N[C@@H](CCN)C(=O)N[C@H](C(=O)N[C@@H](CCN)C(=O)N[C@H]1CCNC(=O)[C@H]([C@@H](C)O)NC(=O)[C@H](CCN)NC(=O)[C@H](CCCNC(=N)N)NC(=O)[C@H](CC(C)C)NC(=O)[C@@H](Cc2ccccc2)NC(=O)[C@H](CCN)NC1=O)[C@@H](C)O` yielded an MIC (Pseudomonas aeruginosa [1]) of over 32 µg/mL, an MIC (Klebsiella pneumoniae [2]) of 4 µg/mL (≈ 3.21 µM) and an MIC (Klebsiella pneumoniae [3]) of 0.5 µg/mL (≈ 0.401 µM). For the same molecule, the MIC (Acinetobacter baumannii [4]) was 0.5 µg/mL (≈ 0.401 µM), the MIC (Klebsiella pneumoniae [5]) was over 32 µg/mL and the MIC (Klebsiella pneumoniae [6]) was over 32 µg/mL. The MIC (Staphylococcus aureus) was over 32 µg/mL, the MIC (Escherichia coli) was 0.25 µg/mL (≈ 0.201 µM) and the MIC (Acinetobacter baumannii [7]) was 32 µg/mL (≈ 25.7 µM). It also gave an MIC (Klebsiella pneumoniae [8]) of 0.5 µg/mL (≈ 0.401 µM), an MIC (Pseudomonas aeruginosa [9]) of 32 µg/mL (≈ 25.7 µM) and an MIC (Pseudomonas aeruginosa [10]) of 1 µg/mL (≈ 0.803 µM).
With `CN[C@@H](CC(C)C)C(=O)N[C@H]1C(=O)N[C@@H](CC(N)=O)C(=O)N[C@H]2C(=O)N[C@H]3C(=O)N[C@H](C(=O)N[C@@H](C(=O)O)c4cc(O)cc(O)c4-c4cc3ccc4O)[C@H](O)c3ccc(c(Cl)c3)Oc3cc2cc(c3O[C@H]2O[C@@H](CO)[C@H](O)[C@@H](O)[C@@H]2O[C@@H]2C[C@@](C)(N)[C@@H](O)[C@@H](C)O2)Oc2ccc(cc2Cl)[C@H]1O` the CC50 at 24 h [11] was over 300 µM.
Work on `CCCCCCCC(=O)NCC(=O)N[C@@H](CCN)C(=O)N[C@H](C(=O)N[C@H]1CCNC(=O)[C@H]([C@@H](C)O)NC(=O)[C@H](CCN)NC(=O)[C@H](CCN)NC(=O)[C@H](CC(C)C)NC(=O)[C@@H](Cc2ccccc2)NC(=O)[C@H](CCN)NC1=O)[C@@H](C)O` (Octanoyl-G[Dab]T[Dab][Dab][dF]L[Dab][Dab]T; lactam 4-C) yielded an MIC (Pseudomonas aeruginosa [1]) of over 32 µg/mL, an MIC (Klebsiella pneumoniae [2]) of 32 µg/mL (≈ 27.9 µM) and an MIC (Klebsiella pneumoniae [3]) of 16 µg/mL (≈ 14 µM). The MIC (Acinetobacter baumannii [4]) was over 32 µg/mL, the MIC (Klebsiella pneumoniae [5]) was over 32 µg/mL and the MIC (Klebsiella pneumoniae [6]) was over 32 µg/mL. The MIC (Staphylococcus aureus) was over 32 µg/mL, the MIC (Escherichia coli) was 16 µg/mL (≈ 14 µM) and the MIC (Acinetobacter baumannii [7]) was over 32 µg/mL. For the same molecule, the CC50 at 24 h [11] was over 300 µM, the MIC (Klebsiella pneumoniae [8]) was 8 µg/mL (≈ 6.98 µM) and the MIC (Pseudomonas aeruginosa [9]) was over 32 µg/mL. For the same molecule, the MIC (Pseudomonas aeruginosa [10]) was 2 µg/mL (≈ 1.74 µM).
`CCCCCCCC(=O)N[C@@H](CCN)C(=O)N[C@H](C(=O)N[C@@H](CCN)C(=O)N[C@H]1CCNC(=O)[C@H]([C@@H](C)O)NC(=O)[C@H](CCN)NC(=O)[C@H](CCN)NC(=O)[C@H](CC(C)C)NC(=O)[C@@H](Cc2ccccc2)NC(=O)[C@H](CCCNC(=N)N)NC1=O)[C@@H](C)O` (Octanoyl-[Dab]T[Dab][Dab]R[dF]L[Dab][Dab]T; lactam 4-C) gave an MIC (Pseudomonas aeruginosa [1]) of over 32 µg/mL, an MIC (Klebsiella pneumoniae [2]) of over 32 µg/mL and an MIC (Klebsiella pneumoniae [3]) of 32 µg/mL (≈ 25.7 µM). It also gave an MIC (Acinetobacter baumannii [4]) of over 32 µg/mL, an MIC (Klebsiella pneumoniae [5]) of over 32 µg/mL and an MIC (Klebsiella pneumoniae [6]) of over 32 µg/mL. It also gave an MIC (Staphylococcus aureus) of over 32 µg/mL, an MIC (Escherichia coli) of 16 µg/mL (≈ 12.8 µM) and an MIC (Acinetobacter baumannii [7]) of over 32 µg/mL. It also gave a CC50 at 24 h [11] of over 300 µM, an MIC (Klebsiella pneumoniae [8]) of 32 µg/mL (≈ 25.7 µM) and an MIC (Pseudomonas aeruginosa [9]) of over 32 µg/mL. It also gave an MIC (Pseudomonas aeruginosa [10]) of 32 µg/mL (≈ 25.7 µM).
